Source: ChEMBL document CHEMBL5724801, “EUbOPEN Chemogenomics Library - Multiplex” (2024)
Several values for one entry are separate records, joined by “and”; a condition that tells them apart may be missing. Equal entries are not always repeated.

Test system: HEK-293T
Test: Multiplex assay against HEK293T
Format: toxicity, cell-based
Conditions: human
Summary of the method: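 On a CQ1 microscope at 37°C and 5% CO2, live cells were imaged after compound addition. They had been stained at seeding with Hoechst33342, BioTracker Green Microtubule Cytoskeleton Dye, MitoTracker Red and Annexin V Alexa Fluor 680. CellPathfinder machine-learning gating assigned cells to Hoechst high-intensity objects or normal cells, normal cells to healthy, pyknosed or fragmented nuclei, and pyknosed cells to mitotic or apoptotic. Tubulin, mitochondrial-mass and membrane-permeability phenotypes are per cents of healthy-nucleus cells.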

[1] = 12 h, 1 µM, compound concentration 1 uM
[2] = 12 h, 10 µM, compound concentration 10 uM
[3] = 24 h, 1 µM, compound concentration 1 uM
[4] = 24 h, 10 µM, compound concentration 10 uM
[5] = 48 h, 1 µM, compound concentration 1 uM
[6] = 48 h, 10 µM, compound concentration 10 uM

SMILES: CSc1nc(NC2CCCC2)c([N+](=O)[O-])c(NC2CCCC2)n1 [GS-39783]
- Population Apoptotic (%) [1]: 45% and 40%
- Population Fragmented Nuclei (%) [1]: 11% and 3%
- Population Healthy Nuclei (%) [1]: 74% and 85%
- Population Hoechst High Intensity Objects (%) [1]: 8% and 4%
- Population Membrane Permeable-Phenotype (%) [1]: 0%
- Population Mitochondria Different-Phenotype (%) [1]: 41% and 68%
- Population Mitotic Cells (%) [1]: 54% and 59%
- Population Normal (%) [1]: 91% and 95%
- Population Pyknosed Nuclei (%) [1]: 14% and 11%
- Population Tubulin-Different-Phenotype (%) [1]: 30% and 27%
- Total Cell Count [1]: 346 and 301
- Population Apoptotic (%) [2]: 29% and 40%
- Population Fragmented Nuclei (%) [2]: 6% and 5%
- Population Healthy Nuclei (%) [2]: 81% and 84%
- Population Hoechst High Intensity Objects (%) [2]: 6% and 5%
- Population Membrane Permeable-Phenotype (%) [2]: 0%
- Population Mitochondria Different-Phenotype (%) [2]: 50% and 68%
- Population Mitotic Cells (%) [2]: 70% and 60%
- Population Normal (%) [2]: 93% and 94%
- Population Pyknosed Nuclei (%) [2]: 12% and 10%
- Population Tubulin-Different-Phenotype (%) [2]: 40% and 29%
- Total Cell Count [2]: 449 and 406
- Population Apoptotic (%) [3]: 30% and 38%
- Population Fragmented Nuclei (%) [3]: 12% and 7%
- Population Healthy Nuclei (%) [3]: 76% and 84%
- Population Hoechst High Intensity Objects (%) [3]: 7% and 8%
- Population Membrane Permeable-Phenotype (%) [3]: 0%
- Population Mitochondria Different-Phenotype (%) [3]: 25% and 51%
- Population Mitotic Cells (%) [3]: 69% and 61%
- Population Normal (%) [3]: 92% and 91%
- Population Pyknosed Nuclei (%) [3]: 11% and 7%
- Population Tubulin-Different-Phenotype (%) [3]: 19%
- Total Cell Count [3]: 492 and 360
- Population Apoptotic (%) [4]: 27% and 37%
- Population Fragmented Nuclei (%) [4]: 11% and 8%
- Population Healthy Nuclei (%) [4]: 78% and 83%
- Population Hoechst High Intensity Objects (%) [4]: 5% and 6%
- Population Membrane Permeable-Phenotype (%) [4]: 1% and 0%
- Population Mitochondria Different-Phenotype (%) [4]: 30% and 52%
- Population Mitotic Cells (%) [4]: 72% and 62%
- Population Normal (%) [4]: 94% and 93%
- Population Pyknosed Nuclei (%) [4]: 10% and 7%
- Population Tubulin-Different-Phenotype (%) [4]: 30% and 28%
- Total Cell Count [4]: 553 and 474
- Population Apoptotic (%) [5]: 35% and 30%
- Population Fragmented Nuclei (%) [5]: 15% and 13%
- Population Healthy Nuclei (%) [5]: 74% and 77%
- Population Hoechst High Intensity Objects (%) [5]: 3% and 6%
- Population Membrane Permeable-Phenotype (%) [5]: 1% and 0%
- Population Mitochondria Different-Phenotype (%) [5]: 22% and 32%
- Population Mitotic Cells (%) [5]: 64% and 69%
- Population Normal (%) [5]: 96% and 93%
- Population Pyknosed Nuclei (%) [5]: 9% and 8%
- Population Tubulin-Different-Phenotype (%) [5]: 22% and 24%
- Total Cell Count [5]: 775 and 505
- Population Apoptotic (%) [6]: 17% and 30%
- Population Fragmented Nuclei (%) [6]: 14% and 13%
- Population Healthy Nuclei (%) [6]: 78% and 77%
- Population Hoechst High Intensity Objects (%) [6]: 3% and 5%
- Population Membrane Permeable-Phenotype (%) [6]: 1% and 0%
- Population Mitochondria Different-Phenotype (%) [6]: 27% and 35%
- Population Mitotic Cells (%) [6]: 82% and 69%
- Population Normal (%) [6]: 96% and 94%
- Population Pyknosed Nuclei (%) [6]: 7% and 8%
- Population Tubulin-Different-Phenotype (%) [6]: 21%
- Total Cell Count [6]: 856 and 647
